Screening data deposited in PubChem BioAssay by Broad Institute.
A selection: hits, their analogues and other compounds. The true share with any hit is near 3.7%.
DENV2 CPE: protects cells from dengue virus 2 cytopathic effect. DENV2-infected cells, cytopathic effect rescue, plate reader. CPE inhibition, % at 9.99 µM. 350,000 compounds, 1.7% hits. AID 651640; in the data active = CPE inhibition above about 20%, passing the limit was not always enough; inconclusive = no clear call, values can overlap the other calls; tested in BHK-21 cells
E-selectin induc: induces E-selectin expression in human endothelial cells | P16581 | HUVEC E-selectin immunofluorescence imaging; normalized: neutral wells 0, TNF-alpha wells 100 | activation, % at 7.58 µM | 260,000 compounds, 0.37% hits | AID 686992;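 active = mean E-selectin-positive cell signal at least 10% of the positive control, reached in at least 60% of replicates, without over 20% cell loss; inconclusive = no rule given, readout overlaps actives, possibly toxicity-flagged; inactive = the rest, including those meeting only one limit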
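Assay system: HUVEC primary endothelial cells. Input: 3,000 HUVEC seeded per well. Doses: one compound dose added by pin transfer. Read-out basis: % PE-positive cells. Benchmarks: TNF-alpha high, DMSO low. Detection: immunofluorescence imaging. Buffer or medium: EGM-2, gelatin.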
F508del corr: correctors of CFTR F508del function in bronchial epithelial cells; activity (quench increase), % at 7.58 µM; 350,000 compounds, 0.36% hits; AID 720511; CFBE cells, YFP halide quenching; stimulated with forskolin plus potentiator P3; % fluorescence drop versus neutral controls;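 active = mean added fluorescence quench of at least 8% versus neutral control, with both replicates also reaching 8%; inconclusive = only one of the mean or replicate conditions met; inactive = mean below 8% and not both replicates reaching 8%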;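 note: cells transiently co-express mutant CFTR-F508del with the halide-sensitive YFP; corrector assay measuring rescue of mutant channel to the surface after 24 h compound exposure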
FGF22 binding: shifts melting point of recombinant human FGF22. Q9HCT0. 340,000 compounds, 1.5% hits. activity (Tm shift, normalised), % at 9.99 µM. recombinant FGF22 thermal shift, SYPRO orange fluorescence; percent of sucrose octasulfate shift, DMSO zero. AID 651658;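 active = mean Tm shift, scaled 0 neutral to 100 positive control, at about 1.3% or above, every replicate too, limit read from the data; inconclusive = no clear call, values can overlap the other calls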
Target sequence (Q9HCT0 whole entry, looked up): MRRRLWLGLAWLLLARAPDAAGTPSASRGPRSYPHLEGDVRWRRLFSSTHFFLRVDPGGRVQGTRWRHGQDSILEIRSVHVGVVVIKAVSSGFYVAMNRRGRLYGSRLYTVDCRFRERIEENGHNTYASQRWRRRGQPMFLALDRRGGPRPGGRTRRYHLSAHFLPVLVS
ERAP1 inh: ERAP1 (human) enzyme inhibition; Q9NZ08; recombinant ERAP1, Leu-AMC fluorescence, 60 min; inhibition, % at 10.7 µM; 340,000 compounds, 0.15% hits; AID 652197;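 active = mean replicate inhibition of at least 30%, or all replicates individually reaching that 30% level; inactive = mean below 30% and not every replicate reaching it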
Hits are given with their value; n = inactive; u = inconclusive; x = no result shown.

SMILES	DENV2 CPE	E-selectin induc	F508del corr	FGF22 binding	ERAP1 inh
C[C@H](CO)N1C[C@H](C)[C@@H](CN(C)S(=O)(=O)c2ccccc2)OCCCC[C@H](C)Oc2ccc(NS(=O)(=O)c3cccs3)cc2C1=O	n	x	n	n	n
O=C(CCCn1c(=O)c2ccccc2n(CC(=O)N2CCN(c3ccccc3)CC2)c1=O)NCc1ccco1	n	42.9	n	n	x
CN1C(C(=O)NCc2ccc(OC(F)(F)F)cc2)CC2Cn3c(nc4ccccc43)C21 (stereo not drawn)	32	n	n	n	x
Cc1cccc(N2CCN(C(=O)c3c(-c4ccccc4)noc3C)CC2)c1C	n	n	15.4	n	n
COc1cc(N(C)C)ccc1C=c1c2ccccc2n2c1cc(-c1ccccc1)[n+]2C	n	160	n	n	40
Cc1nnc(SCC(=O)Nc2ccccc2F)n1Cc1ccco1	64.4	x	n	n	n
Cc1noc(C)c1NC(=O)Nc1ccc2c(c1)C(=O)N([C@H](C)CO)C[C@@H](C)[C@H](CN(C)S(C)(=O)=O)OCCCC[C@@H](C)O2	n	n	n	n	n
COc1ccc2c3c(n(C)c2c1)[C@@H](CO)N(C(=O)Nc1ccc(F)cc1)CC31CCN(S(=O)(=O)c2cn(C)cn2)CC1	n	n	n	n	n
C[C@@H]1CN([C@H](C)CO)C(=O)c2cc(N(C)C)ccc2O[C@@H](C)CCCCO[C@H]1CN(C)S(=O)(=O)c1cn(C)cn1	n	n	n	x	n
C[C@H](CO)N1C[C@H](C)[C@H](CN(C)Cc2cccnc2)Oc2cc(-c3ccccc3F)ccc2S1(=O)=O	n	n	n	n	n
C[C@H](NC(=O)[C@@H]1CCCN1C(=O)OC(C)(C)C)c1ccccc1	76.0	n	n	n	x
CCCNC(=O)c1ccc2c(=O)c(O)c(-c3cccc(Br)c3)[nH]c2c1	n	n	8.4	n	n
C[C@@H]1CN([C@H](C)CO)C(=O)c2cc(NC(=O)NC3CCCCC3)ccc2O[C@@H]1CN(C)Cc1ccc(C(=O)Nc2ccccc2N)cc1	x	n	x	x	x
C=CC1C2C(C)=CC(C3C(=O)N(C)C(=O)C32)N1Cc1ccc(OC)cc1 (stereo not drawn)	n	x	n	n	n
CC(C)NC(=O)Nc1cccc2c1O[C@H](CN(C)Cc1ccc(Cl)c(Cl)c1)[C@@H](C)CN([C@@H](C)CO)C2=O	n	53	n	n	n
Cc1ncccc1C(=O)N1CCCC(C(=O)c2ccc3c4c(cccc24)CC3)C1 (stereo not drawn)	n	x	n	43.2	n
CCCNC(=O)C[C@H]1CC[C@H]2[C@H](COc3ccc(NC(=O)c4cccc(OC)c4)cc3C(=O)N2C)O1	n	n	n	n	n
Cc1cc(C)n2nc(SCc3nnc(-c4cccs4)o3)nc2n1	n	x	n	43.2	n
Cc1cc(=O)[nH]c2c(N=Nc3ccc(O)cc3)c(N)nn12	n	x	n	n	n
Cc1ccc(S(=O)(=O)N(C)C[C@@H]2OCCCC[C@H](C)Oc3ccc(NC(=O)Cc4ccccc4)cc3C(=O)N([C@H](C)CO)C[C@@H]2C)cc1	x	x	n	x	n
COc1cccc(C2=NOC(C(=O)Nc3cccnc3Cl)C2)c1 (stereo not drawn)	n	x	n	44.1	n
Cc1c(C(=O)Nc2ccc(-c3nnc4n3CCCCC4)cc2)oc2c1ccc1ccccc12	x	n	x	x	x
CN(C(=O)c1ccccc1C(=O)OCC(=O)Nc1ccc(S(N)(=O)=O)cc1)c1ccccc1	n	x	8.2	n	n
CC(C)Nc1nc(-c2ccccc2CO)c2sccc2n1	n	n	n	43.3	n
Cc1ccc(S(=O)(=O)Oc2cccc([N+](=O)[O-])c2)cc1	n	n	n	44	n
SMILES	DENV2 CPE	E-selectin induc	F508del corr	FGF22 binding	ERAP1 inh
C[C@@H]1CN([C@H](C)CO)S(=O)(=O)c2ccc(C#Cc3cccc(F)c3)cc2O[C@@H]1CN(C)C(=O)NC1CCCCC1	n	n	10	n	n
Cc1noc(C)c1NC(=O)Nc1ccc2c(c1)C(=O)N([C@@H](C)CO)C[C@H](C)[C@H](CN(C)C(=O)C1CCCCC1)OCCCC[C@@H](C)O2	n	n	n	n	n
Cc1cccc(C)c1Nc1ncnc(N)c1[N+](=O)[O-]	n	n	x	n	n
N#CCSc1nc2ccccc2c(=O)n1CCCC(=O)NCc1ccco1	x	n	n	n	n
Cc1noc(C)c1S(=O)(=O)Nc1ccc2c(c1)C(=O)N([C@H](C)CO)C[C@@H](C)[C@@H](CN(C)Cc1ccc3c(c1)OCO3)O2	n	44	n	n	n
C[C@H]1CN([C@@H](C)CO)C(=O)Cc2cc(NC(=O)C3CC3)ccc2O[C@@H]1CN(C)Cc1ccccc1	n	n	n	n	n
CCCCNC(=O)N1CCN(c2ccccc2OCC)CC1	n	87.9	n	n	n
C[C@H](CO)N1C[C@H](C)[C@@H](CN(C)C(=O)CN(C)C)Oc2cc(C#Cc3ccc(F)cc3)ccc2S1(=O)=O	n	n	n	n	n
COc1ccc(CN2C[C@H](C)[C@@H](OC)CN(C)C(=O)c3ccc(NC(=O)C4CC4)cc3OC[C@@H]2C)cc1	n	n	n	n	n
Cc1cc2oc(C(=O)NCCc3ccc(S(N)(=O)=O)cc3)c(C)c2cc1C	n	n	12	n	n
O=C1NC[C@H](c2ccccc2)OC(=O)[C@@H](Cc2ccc(F)cc2)CC/C=C/C[C@@H]1CC(=O)N(CCO)Cc1ccccc1	46.9	n	n	n	n
O=C(C[C@H]1C[C@H]2c3cc(NC(=O)NC4CCCC4)ccc3O[C@H]2[C@@H](CO)O1)NCC1CC1	n	n	n	n	n
CCOC(=O)NC(C)N1C(=O)C2C3C=CC(C3)C2C1=O (stereo not drawn)	n	x	n	44	n
COc1cc(C(=O)NCCNc2nc3c(C)cccc3cc2C#N)cc(OC)c1OC	u	n	n	n	n
COC(=O)N1CCCCC1c1cc(C(=O)Nc2ccccc2Cl)no1 (stereo not drawn)	28	n	n	n	n
C/C=C/c1cnc2c(c1)C(=O)N([C@H](C)CO)C[C@@H](C)[C@@H](CN(C)C(=O)C1CC1)O2	x	n	n	x	x
C[C@@H]1CN([C@@H](C)CO)C(=O)c2cc(-c3cccnc3)cnc2O[C@@H]1CN(C)C(=O)c1ccccc1F	46	n	n	n	n
C[C@@H]1CN([C@H](C)CO)C(=O)c2cccc(N(C)C)c2O[C@@H]1CN(C)C(=O)Nc1cccc2ccccc12	n	n	n	n	n
C[C@H]1CN([C@@H](C)CO)C(=O)CCCn2nncc2CO[C@@H]1CN(C)C(=O)C1CC1	n	n	n	n	n
